Activity calls are given as the source filed them. No cut-off for these calls is given here.
Experiments:
U-937 = assay: Inhibition of [ethanolamine-1-3H]AEA uptake in human U937 cell homogenate preincubated for 20 mins followed by AEA addition measured after 5 mins by scintillation counting method; type: functional, cell-based; details: in the assay text read “intact human U937 cells” for “human U937 cell homogenate”
In short: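 Intact U937 cells (0.5 × 10^6) in serum-free medium. Preincubated 20 min at 37 °C with compound at a 10 μM screening concentration, then 5 min at 37 °C with 100 nM AEA plus 0.5 nM [ethanolamine-1-3H]AEA. Stopped on ice and by rapid filtration over GF/C filters presoaked in PBS/0.2% BSA. Washed with ice-cold PBS/1% fatty acid-free BSA, then scintillation counted.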

[1] = molecular target: T1, Fatty-acid amide hydrolase 1 (Homo sapiens, UniProt O00519); assay: Inhibition of FAAH in human U937 cell homogenate assessed as decrease in [ethanolamine-1-3H]AEA levels preincubated for 30 mins followed by AEA addition measured after 15 mins by liquid scintillation counting method
T1 sequence (O00519 whole entry): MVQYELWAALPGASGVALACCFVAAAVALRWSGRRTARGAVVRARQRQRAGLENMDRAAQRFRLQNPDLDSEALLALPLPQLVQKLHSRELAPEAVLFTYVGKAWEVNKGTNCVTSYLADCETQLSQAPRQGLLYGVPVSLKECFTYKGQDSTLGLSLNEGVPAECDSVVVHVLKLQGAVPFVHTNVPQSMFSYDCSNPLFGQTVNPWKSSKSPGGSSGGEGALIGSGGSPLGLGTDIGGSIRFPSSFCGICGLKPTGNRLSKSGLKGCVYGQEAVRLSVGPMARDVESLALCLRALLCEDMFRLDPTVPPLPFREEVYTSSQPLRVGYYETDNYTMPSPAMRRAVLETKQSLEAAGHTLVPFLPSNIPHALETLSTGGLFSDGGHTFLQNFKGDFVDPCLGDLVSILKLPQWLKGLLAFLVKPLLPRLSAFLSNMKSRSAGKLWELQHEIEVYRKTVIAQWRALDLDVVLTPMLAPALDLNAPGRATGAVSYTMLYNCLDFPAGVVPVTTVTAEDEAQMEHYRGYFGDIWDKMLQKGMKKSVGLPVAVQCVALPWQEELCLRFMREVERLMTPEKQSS
In short: (§1)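 U937 cell homogenate (100 μg) in 10 mM Tris-HCl, 1 mM EDTA, pH 8, 0.1% fatty acid-free BSA. Compound screened at 10 μM, 30 min at 37 °C. Then 100 nM AEA with 1 nM [ethanolamine-1-3H]AEA tracer added, 15 min at 37 °C. Stopped with ice-cold CHCl3:MeOH (1:1), centrifuged, tritium in aqueous phase counted by liquid scintillation. Data as mean with 95% CI, n = 3.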

Monoglyceride lipase = molecular target: T2, Monoglyceride lipase (Homo sapiens, UniProt Q99685); assay: Inhibition of MAGL in human U937 cell homogenate assessed as decrease in [ethanolamine-1-3H]AEA levels preincubated for 30 mins followed by AEA addition measured after 15 mins by liquid scintillation counting method; in short: as §1
T2 sequence (Q99685 whole entry): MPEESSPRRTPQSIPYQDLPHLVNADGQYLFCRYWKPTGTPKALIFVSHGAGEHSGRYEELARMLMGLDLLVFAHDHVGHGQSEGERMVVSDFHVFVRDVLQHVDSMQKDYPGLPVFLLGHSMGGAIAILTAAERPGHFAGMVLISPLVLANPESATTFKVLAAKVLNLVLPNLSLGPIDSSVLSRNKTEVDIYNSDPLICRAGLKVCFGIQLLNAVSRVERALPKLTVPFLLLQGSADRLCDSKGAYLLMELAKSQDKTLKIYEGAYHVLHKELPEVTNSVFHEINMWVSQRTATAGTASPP

[2] = molecular target: T3, Monoglyceride lipase (Homo sapiens) (UniProt Q99685); assay: Inhibition of MAGL in human U937 cell homogenate assessed as decrease in [ethanolamine-1-3H]AEA levels up to 10 uM preincubated for 30 mins followed by AEA addition measured after 15 mins by liquid scintillation counting method; in short: as §1
T3 sequence (whole entry): T2 sequence (Q99685 whole entry)

Cannabinoid receptor 2 = Cannabinoid receptor 2 (Homo sapiens, UniProt P34972); assay: Displacement of [3H]CP55,940 from human CB2 receptor expressed in CHO-K1 cell membranes after 1.5 hrs by liquid scintillation counting assay
[3] = molecular target: T4, Fatty-acid amide hydrolase 1 (Homo sapiens) (UniProt O00519); assay: Inhibition of FAAH in human U937 cell homogenate assessed as decrease in [ethanolamine-1-3H]AEA levels up to 10 uM preincubated for 30 mins followed by AEA addition measured after 15 mins by liquid scintillation counting method; in short: as §1
T4 sequence (whole entry): T1 sequence (O00519 whole entry)

Cannabinoid receptor 1 [4] = molecular target: T5, Cannabinoid receptor 1 (Homo sapiens, UniProt P21554); assay: Positive allosteric modulation of human CB1 receptor expressed in CHO-K1 cell membranes assessed as induction of [3H]CP55,940 binding after 1.5 hrs by liquid scintillation counting assay; type: functional
Cannabinoid receptor 1 [5] = molecular target: T5, Cannabinoid receptor 1; assay: Negative allosteric modulation of human CB1 receptor expressed in HEK293 cells assessed as inhibition of 33 nM CP55,940-induced SRE transcriptional activity after 5 hrs by luciferase reporter gene assay; type: functional, cell-based
Cannabinoid receptor 1 [6] = molecular target: T5, Cannabinoid receptor 1; assay: Positive allosteric modulation of human CB1 receptor expressed in CHO-K1 cell membranes assessed as induction of [3H]CP55,940 binding up to 10 uM after 1.5 hrs by liquid scintillation counting assay; type: functional
Cannabinoid receptor 1 [7] = molecular target: T5, Cannabinoid receptor 1; assay: Positive allosteric modulation of human CB1 receptor expressed in CHO-K1 cell membranes assessed as induction of [3H]CP55,940 binding at 100 uM after 1.5 hrs by liquid scintillation counting assay relative to control; type: functional

T5 sequence (P21554 whole entry): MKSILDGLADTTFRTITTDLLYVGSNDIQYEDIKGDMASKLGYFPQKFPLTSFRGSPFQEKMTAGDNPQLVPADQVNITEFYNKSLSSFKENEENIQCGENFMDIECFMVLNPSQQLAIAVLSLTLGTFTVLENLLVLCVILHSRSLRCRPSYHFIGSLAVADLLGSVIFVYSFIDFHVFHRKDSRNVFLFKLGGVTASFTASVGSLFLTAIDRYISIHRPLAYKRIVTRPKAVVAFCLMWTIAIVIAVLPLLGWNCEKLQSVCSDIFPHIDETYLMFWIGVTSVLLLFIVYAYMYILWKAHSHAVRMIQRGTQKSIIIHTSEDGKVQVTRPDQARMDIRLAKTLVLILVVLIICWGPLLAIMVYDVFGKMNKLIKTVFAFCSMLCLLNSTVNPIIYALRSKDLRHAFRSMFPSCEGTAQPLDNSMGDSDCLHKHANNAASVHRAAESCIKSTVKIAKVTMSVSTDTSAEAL
Cannabinoid receptor 2, sequence (P34972 whole entry): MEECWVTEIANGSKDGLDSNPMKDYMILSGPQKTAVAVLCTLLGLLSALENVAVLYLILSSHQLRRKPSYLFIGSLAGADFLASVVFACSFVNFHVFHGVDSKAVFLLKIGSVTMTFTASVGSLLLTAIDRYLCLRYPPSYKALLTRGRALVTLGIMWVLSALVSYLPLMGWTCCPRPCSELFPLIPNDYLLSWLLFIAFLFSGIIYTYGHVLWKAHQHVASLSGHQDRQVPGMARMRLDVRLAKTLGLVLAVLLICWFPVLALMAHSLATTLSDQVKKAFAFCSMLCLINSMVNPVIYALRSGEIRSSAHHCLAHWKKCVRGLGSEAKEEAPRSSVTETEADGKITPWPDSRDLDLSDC

SMILES | IC50 (U-937) [µM] | IC50 [1] [µM] | IC50 (Monoglyceride lipase) [µM] | inhibition [2] | Ki (Cannabinoid receptor 2) [µM] | inhibition [3] | EC50 (Cannabinoid receptor 1 [4]) [µM] | IC50 (Cannabinoid receptor 1 [5]) [µM] | Activity (Cannabinoid receptor 1 [4]) | Activity (Cannabinoid receptor 1 [6]) | Activity (Cannabinoid receptor 1 [7]) [%]
O=C(Nc1ccc(Cl)cc1)Nc1cccc(Nc2cccc(N3CCCC3)n2)c1 | > 10 | > 10 | > 10 | inactive | 52.6 | inactive |  |  |  |  | 
O=C(Nc1ccc(Cl)cc1)Nc1cccc(Nc2cccc(N3CCCC3)c2)c1 | > 10 | > 10 | > 10 | inactive | > 100 | inactive | 13.5 | 9.6 |  |  | 
O=C(Nc1ccc(Cl)cc1)Nc1cccc(-c2cccc(N3CCCC3)c2)c1 | > 10 | > 10 | > 10 | inactive | 49.8 | inactive | 0.043 | 0.29 | Dose-dependent effect |  | 
O=C(Nc1ccc(Cl)cc1)Nc1cccc(-c2cccc(N3CCCC3)n2)c1 | > 10 | 2.1 |  | inactive | > 10 |  |  |  |  |  | 
O=C(Cc1ccc(Cl)cc1)Nc1cccc(-c2cccc(N3CCCC3)c2)c1 | > 10 | > 10 | > 10 | inactive | > 100 | inactive | > 10 | 1.9 |  | Active | 10

Source: ChEMBL document CHEMBL4177633 (Bioorg Med Chem, 2017)
